From PubChem BioAssay
RanGTP-Imp inh = disruptors of Ran-importin-beta complex formation – biochemical, FRET, CFP-Ran, YFP-importin-beta, homogeneous, primary screen; AID 2216; inhibition, % (no concentration beside the values); 1.1% of 300,000 active; cell-free CFP-Ran/YFP-importin-beta FRET ratio;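 active means more than half of the replicate wells show a fall in the fluorescence ratio signal beyond about 16%, limit read from the data, passing the limit was not always enough; inconclusive means exactly half of the replicate wells pass the set limit; inactive means fewer than half of replicates pass the limit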;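 further: 0% = DMSO wells and 100% = Ran loaded with GDP instead of GTP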
Runt-CBFb FRET = inhibitors of human RUNX1 Runt domain binding to CBFb | Cerulean-Runt/Venus-CBFb FRET ratio 530/480, 1 h | inhibition, % at 20 µM | 0.46% of 220,000 active | AID 1496;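 active means inhibition over about 50% at 20 µM in the single-dose screen, limit read from the data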;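 further: 0% = DMSO wells and 100% = excess unlabeled CBFb competitor control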
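Doses: 20 µM compound in 1% DMSO | Material: Cerulean-labeled Runt domain protein | Amount: Each fluorescent fusion protein 100 nM | Schedule: Two 1 h room-temperature incubations shielded from light | Measured by: FRET fluorescence | Evaluation: Loss of energy transfer signal | Controls: Unlabeled CBFb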
Wee1 degr inh = blocks degradation of human Wee1 kinase; 1.2% of 220,000 active; P30291; HeLa Luc-Wee1K328M stability, luciferase luminescence; 100% = proteasome inhibitor MG132 effect; reporter increase, % at 5 µM;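 active means activation above the mean of all tested compounds plus 3 SD, set per screening run, cut at about 8.8% in these data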;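 further: cells exposed to compound for 20 h before luminescence read; 0% = DMSO alone and 100% = MG132 at 30 µM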
PHOSPHO1 inh = PHOSPHO1 (human) inhibition; Q8TCT1; recombinant PHOSPHO1, absorbance phosphatase assay; inhibition, % at 13.3 µM; 1.1% of 290,000 active; in the data active means inhibition above about 60%
Target sequence (Q8TCT1 whole entry, looked up): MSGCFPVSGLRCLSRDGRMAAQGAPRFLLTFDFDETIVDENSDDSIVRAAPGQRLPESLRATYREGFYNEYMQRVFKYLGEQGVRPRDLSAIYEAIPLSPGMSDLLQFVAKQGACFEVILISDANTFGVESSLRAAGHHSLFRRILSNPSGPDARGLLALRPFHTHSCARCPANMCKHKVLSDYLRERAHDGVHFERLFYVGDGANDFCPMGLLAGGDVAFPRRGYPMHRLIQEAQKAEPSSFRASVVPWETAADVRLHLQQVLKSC
HMGR II inh = E. faecalis class II HMG-CoA reductase inhibition; purified E. faecalis HMGR, NADPH absorbance 340 nm kinetic; inhibition, % at 10 µM; 0.41% of 190,000 active; AID 1066;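 active means inhibition above a set limit, the median over all tested compounds plus 3 SD, cut at about 9.5% in these data; inconclusive means no clear call, values can overlap the other calls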;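 further: enzyme runs in reverse so mevalonate oxidation gives rising NADPH absorbance; 0% = complete reaction with DMSO and 100% = background rate lacking mevalonate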
Runt-SMMHC FRET = Runt domain-CBFb-SMMHC interaction inhibition | Q01196+Q13951 | Cerulean-Runt/Venus-CBFb-SMMHC FRET ratio 530/480, 1 h | inhibition, % at 20 µM | 0.74% of 220,000 active | AID 1434;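 active means mean inhibition across duplicate retests at 20 µM reaching about 50%, limit read from the data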;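 further: 0% = DMSO wells and 100% = wells with excess untagged CBFb-SMMHC; inhibitors lower the FRET ratio by blocking Runt binding to CBFb-SMMHC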
* hit, by the source's call; u = inconclusive; x = no result shown. Shown are actives, neighbours in structure and some others; about 3.4% of the full set was active somewhere.

SMILES	RanGTP-Imp inh	Runt-CBFb FRET	Wee1 degr inh	PHOSPHO1 inh	HMGR II inh	Runt-SMMHC FRET
O=C(NC(Cc1ccccc1)C(=O)O)/C(=C/c1ccc([N+](=O)[O-])cc1)NC(=O)c1ccccc1Br (centres undefined)	2	0	2	-7	-1	-5
ClC(Cl)(Cl)c1nc2ccccc2n2nncc12	1	x	x	26	x	x
Cc1cccc(NC(=O)COc2ccc(Br)cc2/C=N/O)c1	4	-3	9.4*	3	-1	-9
N=c1c(C(=O)NCc2ccco2)cc2c(=O)n3ccccc3nc2n1C1CCCC1	135*	x	x	37	x	x
COCCCNC(=S)NCCNc1nc2c(C)c(C)ccc2cc1C#N	x	32	-3	14	0	64*
COc1ccc(OC)c(C2C(C#N)=C(N)Oc3cc(N)ccc32)c1 (centres undefined)	47*	30	-3	-34	3	33
CCOC(=O)c1cc(-c2ccccc2)nc2nc(N3CCCCC3)sc12	12	37	1	-18	-2	96
CCOC(=O)CSC1=C(C#N)C(=O)NC2(CCCCC2)S1	0	12	1	98*	1	4
CCOC(=O)N1CCN(C(=O)c2ccc3c(=O)n(-c4ccc(OC)cc4)c(=S)[nH]c3c2)CC1	0	1	0	-8	0	0
CNC(=S)Nc1cccc(-c2cnc3ccccc3n2)c1	-3	x	x	7	x	x
O=c1[nH]c(C2CCCN(S(=O)(=O)c3ccccc3F)C2)nc2c1nnn2Cc1ccccc1Cl (centres undefined)	1	x	x	11	x	x
CCc1c(C)nc2c(Br)cccc2c1SCCC#N	29*	-4	3	2	-2	-1
COC(=O)C1=C(C(=O)OC)SC2(S1)C(C(=O)OC)=C(C(=O)OC)SC1=C2c2cc(C)ccc2NC1(C)C	-1	49	1	98*	1	34
O=C(Cc1ccc(NC2=NC3CS(=O)(=O)CC3S2)cc1)NCCc1ccccc1 (centres undefined)	7	x	x	39	x	x
CC(C)C(=O)N(c1cc2sc(=O)oc2c2ccccc12)S(=O)(=O)c1cccs1	-3	32	0	92*	0	x
COc1cccc(-c2cn3nc(C)c(C)nc3n2)c1	u	-4	-1	32	2	-5
Cc1ccc2c(CN3CCN(CCO)CC3)cc(=O)oc2c1C	-2	2	2	-7	-6	1
CCn1c(SCC(=O)NCc2ccco2)nnc1-c1ccncc1	7	-1	7	58	-4	0
C=CCOc1ccc(C2C(C#N)=C(N)N(Nc3ccccc3)C3=C2C(=O)CCC3)cc1OC (centres undefined)	7	89*	-2	11	-1	104*
CCCNc1cc(=S)nc(N)[nH]1	36*	36	6	-83	x	22
COC(=O)c1ccc(NC(=O)CN(C)Cc2cccc(F)c2)cc1	-3	1	-3	9	11*	-4
C/C(=N\NS(=O)(=O)c1ccc(Cl)c([N+](=O)[O-])c1)c1cc2ccccc2o1	u	15	3	21	2	5
Cc1ccc(CN2CC(C(=O)NCC(=O)Nc3c(C)cccc3C)CC2=O)cc1 (centres undefined)	-3	x	x	x	x	x
Cc1ccc(S(=O)(=O)c2cc3c(=O)n4ccccc4nc3n(C3CCCCC3)c2=N)cc1	48*	x	x	25	x	x
O=C(CSc1nnc(CNC(=O)c2c(F)cccc2Cl)o1)NCCc1ccccc1	1	x	x	44	x	x
SMILES	RanGTP-Imp inh	Runt-CBFb FRET	Wee1 degr inh	PHOSPHO1 inh	HMGR II inh	Runt-SMMHC FRET
Cc1ccc(/C=N/NC(=O)Cn2nc(C)c([N+](=O)[O-])c2C)o1	28	3	9.6*	20	x	0
Cc1nc(-c2nc(-c3c(C(=O)NNC(=O)c4ccc(Cl)cc4)noc3C)cs2)cs1	17*	0	-2	27	x	-3
O=C(OCC(=O)N1CCc2ccccc2C1)c1cccs1	4	0	3	65*	3	1
CCOc1ccc(CCNC(=O)COC(=O)c2ccc(C)c([N+](=O)[O-])c2)cc1OCC	5	x	x	36	x	x
Cc1ccccc1OCCC(=O)OCC(=O)Nc1ccc2[nH]c(=O)[nH]c2c1	0	x	x	x	x	x
CC(C)CC(=O)CC1(O)C(=O)Nc2ccccc21 (centres undefined)	-2	0	-1	27	-5	-3
c1ccc(N2CCN(c3nc4ccccc4n4nnnc34)CC2)cc1	44*	15	-3	14	1	31
Cn1ncc(Cl)c1C(=O)Nc1ccc(Cl)cn1	1	-1	-1	4	0	2
Cc1cc(-c2csc(N)n2)c(C)n1C	-1	5	0	86*	-1	-6
COc1ccc(C(=O)CSc2nnc(CCc3ccccc3)n2-c2ccccc2)cc1	4	-1	0	79*	-3	-1
C(=N\Nc1ccc2ccccc2n1)/c1ccc2c(c1)OCCO2	-2	-1	-4	20	-2	-1
CC1=NN(c2nc(-c3ccc(C)cc3)cs2)C(=O)C1N=Nc1ccc(C(N)=O)cc1 (centres undefined)	4	-3	9.9*	24	-6	-4
Cc1nc(N)sc1-c1csc(Nc2ccccn2)n1	4	7	-2	70*	-4	2
CCCc1nn2c(=O)cc(COc3ccc(NC(=O)c4ccco4)cc3)nc2s1	1	x	x	64*	x	x
CCOC(=O)C1(Cc2ccc(OC)cc2)CCN(C(=O)c2csc(C)n2)CC1	-3	0	-2	32	-2	1
COc1ccc(/C=N/Nc2ncnc3c2[nH]c2ccc(C)cc23)c(OC)c1OC	3	-5	0	56	x	2
CCCCOc1nc(N2CCOCC2)nc(C)c1[N+](=O)[O-]	1	-3	1	40	x	-1
COc1ccc(S(=O)(=O)N(C)C)cc1NC(=O)CSc1nc(N)cc(N)n1	-2	-2	6	46	x	-1
Cc1ccccc1CC1(CO)CCCN(C(=O)Cc2c(F)ccc(F)c2F)C1 (centres undefined)	0	x	x	34	x	x
Oc1ccccc1N=Cc1sc2ccccc2c1Cl	u	4	0	1	-8	-5
COc1ccc(CCNC(=O)c2cc3c(=O)n4cccc(C)c4nc3n(Cc3ccco3)c2=N)cc1OC	53*	x	x	-10	x	x
COc1ccc(OC)c(NC(=O)c2cc3c(=O)n4ccccc4nc3n2C)c1	4	x	0	-15	-1	69
Cc1c(CN2CCc3c([nH]c4ccccc34)C2C2CCCCC2)cnn1C (centres undefined)	4	-3	0	41	19*	-4
Clc1ccc(N2N=C(c3cccs3)CC2c2ccco2)cc1 (centres undefined)	10	x	5	41	2	91*
CCNC(=O)/C(C#N)=C/c1c(N2CCCCCC2)nc2ccccn2c1=O	1	x	x	24	x	x
